This note sets out measurements from ChEMBL document CHEMBL4699407, “Isoquinoline thiosemicarbazone displays potent anticancer activity with in vivo efficacy against aggressive leukemias” (RSC Med Chem, 2020).

Test [1] deals with MIA PaCa-2. The test is described as follows: Cytotoxicity against human MIA PaCa2 cells assessed as reduction in cell viability at 25 nM in presence of Cu2+ and BCPS incubated for 24 hrs by trypan blue assay. It counts as functional, cell-based. The essentials:
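MIAPACA2 cells were given 25 nM compound plus 20 μM Cu(II) for 24 h, with or without the membrane-impermeable copper chelator bathocuproine disulfonate (300 μM). Viable cells were measured by trypan blue exclusion on a Vi-Cell counter.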

Test [2] has as its system MIA PaCa-2. The test is described as follows: Cytotoxicity against human MIA PaCa2 cells assessed as reduction in cell viability 72 hrs by cell titer-glo luminescent cell viability assay. In kind it is functional. The essentials:
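MIAPACA2 cells in conventional medium without copper supplement got serially diluted compound for 72 h. ATP content was read by CellTiter-Glo, and IC90 (90% proliferation inhibition vs DMSO control) was calculated.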
In general terms: Cellular ATP, detected with luciferase, serves as a proxy for viable cell number.

The test system of test [3] is MIA PaCa-2. In words: Cytotoxicity against human MIA PaCa2 cells assessed as reduction in cell viability at 25 nM in presence of Zn2+ incubated for 72 hrs by cell titer-glo luminescent cell viability assay. In kind it is functional, cell-based. The essentials: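 MIAPACA2 cells were exposed to compound for 72 h with 20 μM Fe(II) or Zn(II) supplement. Proliferation was read by CellTiter-Glo ATP luminescence.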

For test [4], the system named is ASPC1. The test is described as follows: Cytotoxicity against human ASPC1 cells assessed as reduction in cell viability in presence of Cu2+ incubated for 72 hrs by cell titer-glo luminescent cell viability assay. It counts as functional, cell-based. Conditions: ASPC1, 72 h. The essentials: (§1)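 Cells were grown in DMEM or RPMI with 10% FBS, without antibiotics, at 37 °C, 20% O2, 5% CO2. Adherent lines were seeded at 500 cells/well. Serially diluted compound was given with 20 μM Cu(II) (CuCl2) for 72 h; leukemia models received pre-formed 1:1 copper complex. ATP was read by CellTiter-Glo luminescence. IC50 is relative to DMSO-treated cells.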

Test [5] has as its system PANC-03-27. The test is described as follows: Cytotoxicity against human PANC-03-27 cells assessed as reduction in cell viability in presence of Cu2+ incubated for 72 hrs by cell titer-glo luminescent cell viability assay. It counts as functional, cell-based. Conditions: PANC-03-27, 72 h. The essentials: as §1
Test [6] relates to L3.6pl. In words: Cytotoxicity against human L3.6pl cells assessed as reduction in cell viability in presence of Cu2+ incubated for 72 hrs by cell titer-glo luminescent cell viability assay. In kind it is functional, cell-based. The essentials:
as §1

Test [7] deals with NCI-H1963. In words: Cytotoxicity against human NCI-H1963 cells assessed as reduction in cell viability in presence of Cu2+ incubated for 72 hrs by cell titer-glo luminescent cell viability assay. It counts as functional, cell-based. Conditions: NCI-H1963, 72 h. The essentials:
as §1

The subject of test [8] is MIA PaCa-2. The test is described as follows: Induction of apoptosis in human MIA PaCa-2 cells assessed as increase in late apoptotic cells at 25 nM in presence of Cu2+ incubated for 72 hrs by annexin V and propidium iodide staining based flow cytometry analysis relative to control. It counts as functional. The essentials: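 Cells given 25 nM compound with or without 20 μM Cu(II) and/or the ATR inhibitor VE-822 at 250 nM for 72 h. Stained with annexin V-FITC and propidium iodide, then analysed on a five-laser flow cytometer to score viable, early apoptotic, late apoptotic and necrotic fractions against vehicle.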

In test [9] the test system is MIA PaCa-2. In words: Induction of apoptosis in human MIA PaCa-2 cells assessed as increase in caspase 3 cleavage at 10 nM in presence of Cu2+ incubated for 48 hrs by immunoblot assay. It counts as functional, cell-based. The essentials:
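Treated with 10 nM compound plus 20 μM Cu(II). Lysed in RIPA buffer with protease and phosphatase inhibitors, then sonicated and centrifuged at 20 000g, 4 °C. Protein measured by micro BCA, and equal amounts run on bis-tris gels. Primary antibodies in 5% BSA/TBST; HRP-linked anti-rabbit or anti-mouse secondaries at 1:2500. Chemiluminescent detection on film; representative blot.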
A general note: In western blotting, separated proteins are transferred to a membrane and probed.

The test system of test [10] is MIA PaCa-2. In words: Induction of DNA damage in human MIA PaCa-2 cells assessed as decrease in dGTP level at 25 nM in presence of Cu2+ incubated for 48 hrs by LC-MS/MS analysis. It counts as functional, cell-based. The essentials: (§2)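 Cells in DMEM or RPMI with 10% FBS, 37 °C, 5% CO2. Treated with 25 nM compound plus 20 μM Cu(II) for 48 h. Nucleotide pools quantified by LC-MS/MS with multiple reaction monitoring. Cells were in glucose-free DMEM with 10% dialyzed FBS and 11 mM [U-13C6]glucose for 48 h, and glucose-labeled pools were compared. Mean ± SD, n = 3, two-way ANOVA with Bonferroni correction.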

Test [11] relates to MIA PaCa-2. The test is described as follows: Induction of DNA damage in human MIA PaCa-2 cells assessed as decrease in rGTP level at 25 nM in presence of Cu2+ incubated for 48 hrs by LC-MS/MS analysis. In kind it is functional, cell-based. The essentials:
as §2

For test [12], the system named is MIA PaCa-2. The test is described as follows: Induction of mitochondrial ROS generation in human MIA PaCa-2 cells at 25 nM in presence of Cu2+ incubated for 24 hrs by MitoSox red dye based flow cytometry analysis. In kind it is functional. The conditions noted are these: Mitochondria. The essentials:
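Exposure was 25 nM compound plus 20 μM Cu(II) for 24 h. Cells washed, stained with MitoSOX for 30 min at 37 °C, washed with PBS and analysed by flow cytometry. Mean ± SD, n = 2, Student t-test.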
(Flow cytometry measures light scatter and fluorescence of single cells or particles in a stream.)

Test [13] deals with 143B. In words: Cytotoxicity against human 143-BTK Rho0 cells assessed as reduction in cell viability at 25 to 100 nM incubated for 48 hrs by trypan blue assay. It counts as functional, cell-based. The conditions noted are these: dose nM 25-100, time 48.0 hrs. The essentials: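 143 BTK parental (WT) and ρ0 cells were exposed to the indicated compound concentrations plus 20 μM Cu(II) for 48 h. Viable cells were counted by trypan blue staining on a Vi-Cell counter. Mean ± SD, n = 2, Student t-test.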

pIC50: −log10 of the molar value. The source made the active and inactive calls. The rule behind the calls is not given here.

With `CN(C)C(=S)NN=Cc1nccc2cc(F)ccc12`, the outcome in test [1], in test [3] and in test [13] was inactive. Moreover, the IC90 in [2] is 111 nM. Moreover, the pIC50 in test [4], in test [5], in test [6] and in [7] was 9.00 in each case. Besides, the Activity in [8] turned out to be 3.68%. The outcome in [9], in test [10], in [11] and in [12] was Active.

The term IC90 denotes the concentration needed for an effect of 90%. The term pIC50 denotes −log10 of the IC50, conventionally taken in molar units.
